According to ChEMBL document CHEMBL4138314, “Synthesis and Evaluation of N-Phenyl-3-sulfamoyl-benzamide Derivatives as Capsid Assembly Modulators Inhibiting Hepatitis B Virus (HBV)” (J Med Chem, 2018):
≈ marks a conversion by molar mass, not a printed value.

Legend:
[1] = Cytotoxicity against human HepG2 cells after 4 days by resazurin assay; format: cell-based
Hepatitis B virus [2] = experiment: Antiviral activity against Hepatitis B virus infected in human HepG2.117 cells assessed as inhibition of viral DNA level after 3 days by real time PCR; format: functional, organism-based; details: HepG2.117, 72 h
Hepatitis B virus [3] = experiment: Induction of HBV capsid core protein CP149 aggregation assessed as ratio between area under the curve for observed amount of core dimer and area under the curve for aggregated core protein at 20 uM after 24 hrs by size exclusion chromatographic analysis
In short: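 Recombinant HBV core assembly domain (aa 1–149, Cp149) was incubated with compound at 20 µM for 24 h, with a no-compound control run in parallel. Size exclusion chromatography gave the ratio of Cp149 dimer AUC to aggregated Cp149 AUC.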

[4] = Drug metabolism in mouse liver microsomes at 1 uM after 15 mins by LC-MS/MS analysis; format: ADME, microsome; details: read-out: Drug metabolism
In short: (§1)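 Compound incubated 15 min with human or mouse liver microsomes; stability expressed as percent turnover (metabolised) at 15 min.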

[5] = Kinetic solubility of the compound at pH 7.4 after 4 hrs by UPLC-UV analysis; format: physicochemical; details: buffer, read-out: Kinetic_solubility
[6] = Drug metabolism in human liver microsomes at 1 uM after 15 mins by LC-MS/MS analysis; format: ADME, microsome; details: read-out: Drug metabolism; in short: as §1
HBV genotype D = experiment: Antiviral activity against HBV genotype D infected in human HepG2.2.15 cells assessed as inhibition of viral DNA level treated twice for 3 days measured after 6 days by real time PCR; format: functional, organism-based; details: Hepatitis B virus

SMILES	CC50 at 96 h [1] [µM]	EC50 (Hepatitis B virus [2]) [µM]	Ratio (Hepatitis B virus [3])	metabolised at 0.25 h, 1 µM [4] [%]	solubility kinetic at 4 h [5] [µM]	metabolised at 0.25 h, 1 µM [6] [%]	EC50 (HBV genotype D) [µM]
O=C(Nc1ccc(F)cc1)c1cccc(S(=O)(=O)NC2COC2)c1	> 100	3.05	0.8	21	> 100	14	2.1
O=C(Nc1cccc(F)c1)c1cccc(S(=O)(=O)NC2CCCC2)c1	> 25	0.43	–	100	57 (≈ 20.7 µg/mL)	88	0.27
O=C(Nc1ccc(F)cc1)c1cccc(S(=O)(=O)N2CCCCC2)c1	70.4	2.7	0.4	99	9 (≈ 3.26 µg/mL)	65	4.5
O=C(Nc1ccc(F)cc1)c1cccc(S(=O)(=O)N[C@H]2CCOC2)c1	> 100	1.36	–	29	> 100	32	0.54
CC1(NS(=O)(=O)c2cccc(C(=O)Nc3ccc(F)cc3)c2)COC1	> 100	0.93	0.5	29	> 100	3	0.96
O=C(Nc1ccc(F)cc1)c1cc(S(=O)(=O)NC2CCCC2)ccc1F	> 25	0.66	–	77	82 (≈ 31.2 µg/mL)	36	0.36
CN(C1CCCC1)S(=O)(=O)c1cccc(C(=O)Nc2ccc(F)cc2)c1	23.8	11.1	–	100	19 (≈ 7.15 µg/mL)	98	2.6
O=C(Nc1ccc(F)cc1)c1cccc(S(=O)(=O)NC2CCC2)c1	57.7	0.9	–	99	84 (≈ 29.3 µg/mL)	51	0.83
CN(C)S(=O)(=O)c1cccc(C(=O)Nc2ccc(F)cc2)c1	> 100	2.99	1.4	89	43 (≈ 13.9 µg/mL)	50	5.02
O=C(NC1CCCCC1)c1cc(S(=O)(=O)NC2CCCCC2)ccc1F	> 25	> 25	–	–	–	–	28.8
O=C(Nc1ccc(F)cc1)c1cccc(S(=O)(=O)N[C@@H]2CCOC2)c1	> 100	2.03	–	24	> 100	21	1.18
O=C(Nc1ccc(F)cc1)c1cccc(S(=O)(=O)NC2CCOCC2)c1	> 100	1.67	–	48	> 100	14	0.93
CC(=O)N1CCC(NS(=O)(=O)c2cccc(C(=O)Nc3ccc(F)cc3)c2)CC1	> 100	4.68	2.9	23	> 100	0	6.77
Cc1ccc(NC(=O)c2cccc(S(=O)(=O)NC3CCCC3)c2)cc1F	> 25	15.3	–	99	12 (≈ 4.52 µg/mL)	67	1.99
O=S(=O)(NC1CCCCC1)c1ccc(F)c(-c2ncc(-c3ccccc3)[nH]2)c1	19.2	23.3	10.2	99	3 (≈ 1.2 µg/mL)	75	1.7
O=C(Nc1cccc(S(=O)(=O)NC2CCCCC2)c1)c1ccc(F)cc1	> 25	> 25	–	100	22 (≈ 8.28 µg/mL)	91	8
O=C(Nc1ccc(F)cc1)c1cc(S(=O)(=O)NC2CCCCC2)ccc1F	> 50	1.3	0.3	79	58 (≈ 22.9 µg/mL)	61	0.78
CN1CCC(NS(=O)(=O)c2cccc(C(=O)Nc3ccc(F)cc3)c2)CC1	> 100	16	4.2	13	94 (≈ 36.8 µg/mL)	10	5.3
